High-throughput results deposited in PubChem BioAssay by several laboratories.
In the library only some 2.6% were active in any assay of this set; here they are far more common.
Platelet DG rel – platelet dense granule release activity; human platelet-rich plasma, SFLLRN dense granule ATP release, luminescence; 300,000 tested, 0.22% active; inhibition, %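 (compounds screened at 7.5 µM in platelet-rich plasma)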;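 active = mean replicate score, as percent of positive control, at or above 50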
SENP8 block-1 – blocks human SENP8 cleavage of Nedd8 substrate | Q96LD8 | recombinant SENP8, Nedd8 substrate fluorescence | inhibition, % at 20 µM | 360,000 tested, 0.64% active | AID 602440; in the data active = inhibition mostly above about 40%, no sharp cut-off; inactive = mostly below about 27%
SENP1 FRET inh – inhibitors of human SENP1 SUMO protease catalytic domain | Q9P0U3 | recombinant SENP1 catalytic domain, CyPet-SUMO1-YPet FRET cleavage | inhibition, % at 10 µM | 360,000 tested, 0.21% active;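 active = inhibition at least 30% at 10 µM, raw YFP signal under a set limit, fluorescence ratio 0.5 to 1.5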;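 note: 0% = enzyme with DMSO and 100% = no enzyme wells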
Target sequence (Q9P0U3 419-644 limits assumed): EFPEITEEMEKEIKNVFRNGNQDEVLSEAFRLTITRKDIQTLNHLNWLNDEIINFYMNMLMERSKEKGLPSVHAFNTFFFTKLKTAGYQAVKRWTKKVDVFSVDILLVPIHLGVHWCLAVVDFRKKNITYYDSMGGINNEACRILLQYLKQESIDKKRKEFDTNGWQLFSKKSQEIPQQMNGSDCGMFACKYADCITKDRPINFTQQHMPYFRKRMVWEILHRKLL
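Assay system: hSENP1 catalytic domain, recombinant. Amount: SENP1 enzyme, 20 pM final. Schedule: 50 min reaction, RT, dark. Technique: FRET, CFP and YFP emission. Control set: no-enzyme wells low, DMSO-plus-enzyme wells high control.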
SENP6 inh – blocks the human protease SENP6; Recombinant SENP6 catalytic domain, aminoluciferin luminescence; inhibition, % at 10 µM; 330,000 tested, 1.8% active; AID 2599;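 active = inhibition above about 50% at the single tested dose, limit read from the data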;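 note: plate controls were DMSO wells with enzyme for no effect and DMSO wells lacking enzyme for full effect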
Target sequence (Q9GZR1 628-1112 limits assumed): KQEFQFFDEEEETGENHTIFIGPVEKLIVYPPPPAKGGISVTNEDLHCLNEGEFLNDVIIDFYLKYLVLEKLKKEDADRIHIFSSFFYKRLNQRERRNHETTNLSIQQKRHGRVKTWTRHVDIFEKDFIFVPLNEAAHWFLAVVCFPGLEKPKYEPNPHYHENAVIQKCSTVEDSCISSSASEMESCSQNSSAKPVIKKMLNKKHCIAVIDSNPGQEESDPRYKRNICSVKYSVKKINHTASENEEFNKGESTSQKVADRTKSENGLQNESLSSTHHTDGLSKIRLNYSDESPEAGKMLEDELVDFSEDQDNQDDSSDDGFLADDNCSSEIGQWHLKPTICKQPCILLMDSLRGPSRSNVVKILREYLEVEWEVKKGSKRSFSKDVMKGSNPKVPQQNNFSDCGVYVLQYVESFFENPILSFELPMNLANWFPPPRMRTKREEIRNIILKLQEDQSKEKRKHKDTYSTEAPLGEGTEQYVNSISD
SENP7 block – blocks the human protease SENP7; 330,000 tested, 1.5% active; recombinant SENP7, Z-RLRGG-aminoluciferin luminescence, 40 min; inhibition, % at 5 µM;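 active = inhibition above about 50% at the single test dose, limit read from the data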;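 note: plate controls were DMSO with enzyme for no effect and no enzyme buffer wells for full effect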
SENP8 block-2 – blocks the human protease SENP8. 330,000 tested, 1.2% active. inhibition, % at 10 µM. purified SENP8, Z-RLRGG-aminoluciferin cleavage, luminescence. AID 2540. Q96LD8; in the data active = inhibition above about 50%
SENP8 conf – human SENP8 inhibition, confirmed; shares compounds with SENP7 block; Recombinant SENP8, Z-RLRGG-aminoluciferin luminescence, 60 min; inhibition, % at 12.5 µM; 6,200 tested, 40% active; AID 488912;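 active = mean inhibition across replicates above about 50%, limit read from the data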
SENP6 confirm – human SENP6 inhibition, confirmed; shares compounds with SENP7 block; inhibition, % at 12.5 µM; recombinant SENP6, Z-RLRGG-aminoluciferin luminescence; 6,200 tested, 58% active
SENP7 confirm – human SENP7 inhibition, confirmed | shares compounds with SENP7 block | recombinant SENP7, Z-RLRGG-aminoluciferin luminescence, 40 min | inhibition, % at 12.5 µM | 6,200 tested, 69% active | AID 488917
Casp3 SENP sel – selectivity test for SENP inhibitors: human caspase-3 inhibition | shares compounds with SENP7 block | purified caspase-3, Z-DEVD-aminoluciferin luminescence, 60 min | inhibition, % at 12.5 µM | 6,200 tested, 60% active | AID 488918;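 active = mean inhibition above about 50%, limit read from the data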;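 note: plate controls were enzyme with DMSO for no effect and wells without caspase-3 for full effect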
SENP luc ctr – luminescence interference (SENP counter-screen); 6,200 tested, 39% active; shares compounds with SENP7 block; inhibition, % at 12.5 µM; Pre-incubated SENP8/Z-RLRGG-aminoluciferin, luciferase luminescence interference;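 active = mean inhibition above about 50% when retested at one dose, limit read from the data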;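 note: plate controls were DMSO wells with completed reaction for no effect and substrate without enzyme for full effect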
* hit, by the source's call; . = no result given.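 Rule for the calls, unless noted: active = mean inhibition above about 50% in the one-dose retest (limit read from the data); inactive = the rest.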

SMILES	Platelet DG rel	SENP8 block-1	SENP1 FRET inh	SENP6 inh	SENP7 block	SENP8 block-2	SENP8 conf	SENP6 confirm	SENP7 confirm	Casp3 SENP sel	SENP luc ctr
CN(C)C(=O)N(CCCN1CCOCC1)Cc1cccc2ccccc12	-3.7	20.1	2.3	-0.7	-8.4	-3.6	.	.	.	.	.
O=C1C(Cl)=C(N2CCCCC2)C(=O)C(Cl)=C1c1cnc(N2CCCCC2)s1	10.2	-19.3	-22.1	11.8	7.9	11.4	.	.	.	.	.
COc1ccc(-n2nnnc2SCC(=O)Nc2nnc(C)s2)cc1OC	16.6	4.4	1.5	-0.5	94.8*	-4.4	-23.6	-16.1	-6.9	-7.7	-4.6
O=C(Nc1ccc2c(c1)OCO2)c1cccs1	10.3	0.1	2.7	64.5*	47.9	16.0	49.4	42.5	72.1*	73.7*	55.4*
Cn1cccc1/C=C1\CCc2ccccc2C1=O	67.2*	-11.6	-96.7	100.2*	42.6	95.4*	97.5*	98.3*	101.6*	96.8*	96.0*
CC1=NN(C(N)=S)C(=O)C1N=Nc1c(Cl)cc([N+](=O)[O-])cc1Cl (stereo not given)	-2.1	47.2*	6.6	97.8*	81.7*	95.4*	96.1*	96.2*	101.3*	94.7*	65.4*
CCN(C(=O)CSc1nnc(C2CC2)n1-c1ccccc1)C1CCS(=O)(=O)C1 (stereo not given)	.	10.3	0.9	-10.4	-3.3	-3.6	.	.	.	.	.
Cc1nc2ccc(NC(=O)c3ccc4ccccc4n3)cc2s1	2.5	0.7	0.7	3.4	71.2*	5.7	11.2	11.7	39.6	50.6*	5.2
O=C(NCc1ccc(F)cc1)c1cc2c(s1)CS(=O)(=O)C2	-19.7	9.0	-2.8	5.9	0.2	6.3	.	.	.	.	.
C(=C\c1ccccc1)/CN1CCN(C(c2cc3ccccc3o2)c2nnnn2C2CCCCC2)CC1 (stereo not given)	.	14.4	-8.4	.	.	.	.	.	.	.	.
Cc1ccc(NC(=O)N2CCCc3ccccc32)cc1	-5.4	14.1	1.2	-17.2	-2.3	-8.0	.	.	.	.	.
O=C(COc1ccc2c3c(c(=O)oc2c1)CCC3)Nc1ccccn1	8.0	-242.3	5.0	0.6	89.4*	38.2	31.1	28.3	13.5	66.3*	19.3
COc1ccc(CCC(=O)OCC(=O)NC(=O)c2ccc(Cl)cc2)cc1	.	1.3	-1.4	-10.6	-11.0	-15.4	.	.	.	.	.
Cc1ccc(OCc2ccc(C(=O)O)o2)cc1C	-4.0	26.0	0.0	88.2*	81.7*	84.5*	3.5	92.9*	101.0*	40.8	92.8*
COc1ccc(NC(=O)C2Cc3c(-c4cccc(F)c4)ccnc3O2)cn1 (stereo not given)	.	4.5	0.7	.	.	.	.	.	.	.	.
O=S1(=O)CCN(Cc2ccccn2)CC1	7.2	8.5	1.5	2.9	8.2	-2.2	.	.	.	.	.
S=C(c1ccc(OCc2ccccc2)cc1)N1CCCC1	4.3	16.2	1.2	59.7*	61.2*	46.9	41.5	36.7	54.8*	26.6	26.4
CCC(CC)C(=O)N(C)c1c(C)nc2c(OCC3CCCCC3)cccn12	.	9.7	1.2	.	.	.	.	.	.	.	.
O=[N+]([O-])c1ccc(C=Nc2cccc3ccccc23)s1	-3.1	-394.0	-2.1	58.1*	41.1	47.4	4.7	1.7	-5.2	-5.2	-3.7
CC(=O)Nc1ccc(-c2ccnc3c2CC(C(=O)Nc2cccc(Oc4ccccc4)c2)O3)cc1 (stereo not given)	.	10.5	-1.6	.	.	.	.	.	.	.	.
COc1cccc(-c2cc(C(=O)Nc3cccnc3)no2)c1	7.0	3.2	-3.9	55.5*	80.2*	64.7*	47.3	78.0*	93.0*	83.4*	28.9
CC1=NN(C(N)=S)C(=O)C1N=Nc1ccc(C)cc1C (stereo not given)	-20.9	.	.	91.7*	67.8*	81.0*	41.4	58.2*	70.5*	68.4*	28.9
Cc1ccc2nc(NC(=S)NC(=O)c3ccco3)sc2c1	0.0	-6.8	-8.3	.	.	.	.	.	.	.	.
CC(C)(C)C(=O)Nc1cccc(C(=O)c2cccc(NC(=O)C(C)(C)C)c2)c1	3.5	24.0	0.1	-5.6	11.0	-12.1	.	.	.	.	.
O=[N+]([O-])c1ccc(O)c(C2=NNC(c3ccccc3F)C2)c1 (stereo not given)	2.1	22.1	10.5	-15.8	39.0	85.0*	-3.9	85.8*	96.8*	37.7	50.0*
SMILES	Platelet DG rel	SENP8 block-1	SENP1 FRET inh	SENP6 inh	SENP7 block	SENP8 block-2	SENP8 conf	SENP6 confirm	SENP7 confirm	Casp3 SENP sel	SENP luc ctr
O=C(Nc1ncccc1O)c1ccc(OCC2CCCO2)cc1 (stereo not given)	30.9	-2.0	1.2	44.8	50.8*	21.4	43.7	42.0	76.7*	82.3*	48.9
CC(=O)NC(c1ccccc1)c1cc(Cl)c2cccnc2c1O (stereo not given)	14.3	16.4	0.3	-4.3	11.1	-10.8	.	.	.	.	.
COc1nsnc1NS(=O)(=O)c1ccc(NC(=S)NC(=O)c2ccncc2)cc1	-11.7	24.9	-1.6	-0.4	19.4	7.9	.	.	.	.	.
CCOC(=O)C1=C(COC(=O)c2ccccc2OC(F)F)NC(=O)NC1C (stereo not given)	5.0	-8.2	2.7	-11.8	-7.4	-9.3	.	.	.	.	.
COc1cc(-c2cnc3c(NC=O)cc(-c4ccc(N5CCN(C)CC5)cc4)cn23)cc(OC)c1OC	.	-264.1	21.1	.	.	.	.	.	.	.	.
Cc1ccsc1C(=O)N1CCCC(CCC(=O)NCc2ccc(F)c(F)c2)C1 (stereo not given)	-37.6	25.1	1.4	-1.7	3.0	8.8	.	.	.	.	.
CCOC(=O)c1sc(NC(=O)c2ccc(OC)cc2)nc1C	-1.3	-63.3	-0.5	-2.0	49.7	3.9	.	.	.	.	.
CCCc1cc(C(=O)Nc2ccccc2SC)no1	-2.2	10.0	3.8	22.0	2.6	1.5	.	.	.	.	.
Cc1c(NS(=O)(=O)c2ccc(N)cc2)c(=O)n(-c2ccccc2)n1C	-2.6	12.3	2.2	13.5	0.3	3.4	.	.	.	.	.
NC(=O)CSc1nc(C2CC2)nc2sc3c(c12)CCCC3	1.8	10.7	2.1	74.9*	67.6*	73.7*	-18.5	-4.4	11.3	4.7	16.5
Cc1ccc(/C=N/Nc2cn[nH]c(=O)n2)o1	1.1	19.2	-0.4	-14.6	0.6	1.2	.	.	.	.	.
CC(C)c1cc(C(=O)Nc2cccnc2)no1	4.9	12.6	-0.8	62.3*	63.4*	39.5	61.0*	56.2*	85.7*	88.2*	64.6*
CC1CC(=O)NN=C1c1cccs1 (stereo not given)	35.7	14.1	0.4	12.0	-2.9	0.7	.	.	.	.	.
